Data taken from ChEMBL document CHEMBL1139875, “Discovery of 4-aminobutyric acid derivatives possessing anticonvulsant and antinociceptive activities: a hybrid pharmacophore approach” (2007).
Calls of active or inactive are those of the source. The calls are words filed in the database; no cut-off is given here.

What was measured:
Mus musculus [1] = assay: Anticonvulsant activity in Swiss Albino mouse at 300 mg/kg, ip after 0.5 hr by MES test; format: functional, organism-based; design: dose 300 mg/kg
How it was run: (§1)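 Mice (Swiss, 20-25 g) given i.p. doses of 30, 100 and 300 mg/kg under ADD program protocols, three per group, examined at 0.5 and 4 h in MES, scPTZ, scSTY or scPIC seizure tests. Value is the minimum dose protecting half or more of the mice.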

Mus musculus [2] = assay: Anticonvulsant activity in Swiss Albino mouse at 300 mg/kg, ip after 4 hrs by MES test; format: functional, organism-based; design: dose 300 mg/kg; how it was run: as §1
Mus musculus [3] = assay: Anticonvulsant activity in Swiss Albino mouse at 300 mg/kg, ip after 0.5 hr by scPTZ test; format: functional, organism-based; design: dose 300 mg/kg; how it was run: as §1
Mus musculus [4] = assay: Anticonvulsant activity in Swiss Albino mouse at 300 mg/kg, ip after 0.5 hr by scSTY test; format: functional, organism-based; design: dose 300 mg/kg; how it was run: as §1
Mus musculus [5] = assay: Anticonvulsant activity in Swiss Albino mouse at 300 mg/kg, ip after 4 hrs by scSTY test; format: functional, organism-based; design: dose 300 mg/kg; how it was run: as §1
Mus musculus [6] = assay: Anticonvulsant activity in Swiss Albino mouse at 100 mg/kg, ip after 0.5 hr by scPIC test; format: functional, organism-based; design: dose 100 mg/kg; how it was run: as §1
Mus musculus [7] = assay: Anticonvulsant activity in Swiss Albino mouse at 100 mg/kg, ip after 4 hrs by scPIC test; format: functional, organism-based; design: dose 100 mg/kg; how it was run: as §1
Mus musculus [8] = assay: Neurotoxicity in Swiss Albino mouse at 300 mg/kg, ip after 0.5 hr by rotarod test; format: functional, organism-based; design: dose 300 mg/kg
How it was run: (§2)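 Swiss mice (20-25 g) are trained on an accelerating rotorod (10 rpm, 3.2 cm rod), then injected i.p. at 30, 100 or 300 mg/kg, with three per group. Neurotoxicity means failure to keep equilibrium for at least 1 min in each of three trials, checked at 0.5 and 4 h. The value reported is the minimum dose affecting half or more of the mice.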

Mus musculus [9] = assay: Neurotoxicity in Swiss Albino mouse at 300 mg/kg, ip after 4 hrs by rotarod test; format: functional, organism-based; design: dose 300 mg/kg; how it was run: as §2
Mus musculus [10] = assay: Analgesic activity in Swiss Albino mouse assessed as number of acetic acid-induced writhing per 30 min after 100 mg/kg, ip; format: functional
How it was run: (§3)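 Mice in groups of six dosed i.p. at 100 mg/kg, controls receiving 30% v/v PEG 400 in water. Writhing induced by i.p. 0.1 mL of 3% v/v acetic acid 1 h after drug. Writhes (abdominal stretch with at least one hind limb extended) counted over 30 min; % inhibition calculated. Mean ± SEM, Student's t test.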

Mus musculus [11] = assay: Analgesic activity in Swiss Albino mouse assessed as inhibition of acetic acid-induced writhing responses at 100 mg/kg, ip; format: functional; how it was run: as §3
Rattus norvegicus [12] = assay: Anti-dynamic allodynia effect in Sprague-Dawley rat SNL model assessed as latency to paw withdrawal 100 mg/kg, ip after 0.5 hr; format: functional; conditions: route intraperitoneal
How it was run: (§4)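 Left L5 spinal nerve ligation rats, tested preoperatively and 9 days postoperatively, then given 100 mg/kg i.p. (vehicle 30% v/v PEG 400 in water). After 10 min acclimatization, plantar surface of affected paw stroked mildly with a cotton-bud; paw lift response recorded. n = 4; retested 0.5-2.5 h post-dose.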

Rattus norvegicus [13] = assay: Anti-dynamic allodynia effect in Sprague-Dawley rat SNL model assessed as latency to paw withdrawal 100 mg/kg, ip after 1 hr; format: functional; conditions: route intraperitoneal; how it was run: as §4
Rattus norvegicus [14] = assay: Anti-dynamic allodynia effect in Sprague-Dawley rat SNL model assessed as latency to paw withdrawal 100 mg/kg, ip after 1.5 hrs; format: functional; conditions: route intraperitoneal; how it was run: as §4
Rattus norvegicus [15] = assay: Anti-dynamic allodynia effect in Sprague-Dawley rat SNL model assessed as latency to paw withdrawal 100 mg/kg, ip after 2 hrs; format: functional; conditions: route intraperitoneal; how it was run: as §4
Rattus norvegicus [16] = assay: Anti-dynamic allodynia effect in Sprague-Dawley rat SNL model assessed as latency to paw withdrawal 100 mg/kg, ip after 2.5 hrs; format: functional; conditions: route intraperitoneal; how it was run: as §4
Rattus norvegicus [17] = assay: Antihyperalgesic effects in Sprague-Dawley rat CCI model assessed as duration of paw withdrawal at 100 mg/kg, ip after 0.5 hr; format: functional; conditions: route intraperitoneal
Rattus norvegicus [18] = assay: Antihyperalgesic effects in Sprague-Dawley rat CCI model assessed as duration of paw withdrawal at 100 mg/kg, ip after 1 hr; format: functional; conditions: route intraperitoneal
Rattus norvegicus [19] = assay: Antihyperalgesic effects in Sprague-Dawley rat CCI model assessed as duration of paw withdrawal at 100 mg/kg, ip after 1.5 hrs; format: functional; conditions: route intraperitoneal
Rattus norvegicus [20] = assay: Antihyperalgesic effects in Sprague-Dawley rat CCI model assessed as duration of paw withdrawal at 100 mg/kg, ip after 2 hrs; format: functional; conditions: route intraperitoneal
Rattus norvegicus [21] = assay: Antihyperalgesic effects in Sprague-Dawley rat CCI model assessed as duration of paw withdrawal at 100 mg/kg, ip after 2.5 hrs; format: functional; conditions: route intraperitoneal
Rattus norvegicus [22] = assay: Effect on spontaneous pain in Sprague-Dawley rat SNL model assessed as duration of paw withdrawal at 100 mg/kg, ip after 0.5 hr; format: functional; conditions: route intraperitoneal
How it was run: (§5)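 Rats underwent left L5 spinal nerve ligation (Kim and Chung) under i.p. pentobarbital (65 mg/kg). Spontaneous pain is recorded for 5 min after 10 min acclimatization, as cumulative duration the ipsilateral paw is lifted, excluding locomotor lifts. Dosing is 100 mg/kg i.p. in 30% v/v PEG 400/water, with testing at 0.5–2.5 h. Four rats, mean ± SEM versus predrug, one-way ANOVA with Bonferroni.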

Rattus norvegicus [23] = assay: Effect on spontaneous pain in Sprague-Dawley rat SNL model assessed as duration of paw withdrawal at 100 mg/kg, ip after 1 hr; format: functional; conditions: route intraperitoneal; how it was run: as §5
Rattus norvegicus [24] = assay: Effect on spontaneous pain in Sprague-Dawley rat SNL model assessed as duration of paw withdrawal at 100 mg/kg, ip after 1.5 hrs; format: functional; conditions: route intraperitoneal; how it was run: as §5
Rattus norvegicus [25] = assay: Effect on spontaneous pain in Sprague-Dawley rat SNL model assessed as duration of paw withdrawal at 100 mg/kg, ip after 2 hrs; format: functional; conditions: route intraperitoneal; how it was run: as §5
Rattus norvegicus [26] = assay: Effect on spontaneous pain in Sprague-Dawley rat SNL model assessed as duration of paw withdrawal at 100 mg/kg, ip after 2.5 hrs; format: functional; conditions: route intraperitoneal; how it was run: as §5
Rattus norvegicus [27] = assay: Antihyperalgesic effects in Sprague-Dawley rat SNL model assessed as duration of paw withdrawal at 100 mg/kg, ip after 0.5 hr, ip; format: functional; conditions: route intraperitoneal
How it was run: (§6)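 L5 SNL rats (n = 4), dosed 100 mg/kg i.p. (vehicle 30% v/v PEG 400 in water). Pin-prick to midplantar ipsilateral left hindpaw; withdrawal duration, mean of three responses; ≥2 s defined abnormal. Mean ± SEM; one-way ANOVA with Bonferroni versus predrug.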

Rattus norvegicus [28] = assay: Antihyperalgesic effects in Sprague-Dawley rat SNL model assessed as duration of paw withdrawal at 100 mg/kg, ip after 1 hr, ip; format: functional; conditions: route intraperitoneal; how it was run: as §6
Rattus norvegicus [29] = assay: Antihyperalgesic effects in Sprague-Dawley rat SNL model assessed as duration of paw withdrawal at 100 mg/kg, ip after 1.5 hrs, ip; format: functional; conditions: route intraperitoneal; how it was run: as §6
Rattus norvegicus [30] = assay: Antihyperalgesic effects in Sprague-Dawley rat SNL model assessed as duration of paw withdrawal at 100 mg/kg, ip after 2 hrs, ip; format: functional; conditions: route intraperitoneal; how it was run: as §6
Rattus norvegicus [31] = assay: Antihyperalgesic effects in Sprague-Dawley rat SNL model assessed as duration of paw withdrawal at 100 mg/kg, ip after 2.5 hrs, ip; format: functional; conditions: route intraperitoneal; how it was run: as §6
Rattus norvegicus [32] = organism: Rattus norvegicus; assay: Anti-dynamic allodynic effect in Sprague-Dawley rat CCI model assessed as latency to paw withdrawal after 0.5 hr; format: functional
How it was run: (§7)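 Rats with sciatic nerve chronic constriction injury (pentobarbital 65 mg/kg i.p. anaesthesia), baseline and day 9 testing, then drug per randomization table. After 10 min acclimatization, affected plantar surface stroked mildly with a cotton-bud; paw lift recorded. n = 4; retested 0.5-2.5 h post-dose.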

Rattus norvegicus [33] = organism: Rattus norvegicus; assay: Anti-dynamic allodynic effect in Sprague-Dawley rat CCI model assessed as latency to paw withdrawal after 1 hr; format: functional; how it was run: as §7
Rattus norvegicus [34] = organism: Rattus norvegicus; assay: Anti-dynamic allodynic effect in Sprague-Dawley rat CCI model assessed as latency to paw withdrawal after 1.5 hr; format: functional; how it was run: as §7
Rattus norvegicus [35] = organism: Rattus norvegicus; assay: Anti-dynamic allodynic effect in Sprague-Dawley rat CCI model assessed as latency to paw withdrawal after 2 hr; format: functional; how it was run: as §7
Rattus norvegicus [36] = organism: Rattus norvegicus; assay: Anti-dynamic allodynic effect in Sprague-Dawley rat CCI model assessed as latency to paw withdrawal after 2.5 hr; format: functional; how it was run: as §7
Mus musculus [37] = assay: Anticonvulsant activity in Swiss Albino mouse at 30 mg/kg, ip after 0.5 hr by MES test; format: functional, organism-based; design: dose 30 mg/kg; how it was run: as §1
Mus musculus [38] = assay: Anticonvulsant activity in Swiss Albino mouse at 30 mg/kg, ip after 4 hrs by MES test; format: functional, organism-based; design: dose 30 mg/kg; how it was run: as §1
Mus musculus [39] = assay: Anticonvulsant activity in Swiss Albino mouse at 300 mg/kg, ip after 0.5 hr by scPIC test; format: functional, organism-based; design: dose 300 mg/kg; how it was run: as §1
Mus musculus [40] = assay: Anticonvulsant activity in Swiss Albino mouse at 300 mg/kg, ip after 4 hrs by scPIC test; format: functional, organism-based; design: dose 300 mg/kg; how it was run: as §1
Mus musculus [41] = assay: Neurotoxicity in Swiss Albino mouse at 100 mg/kg, ip after 0.5 hr by rotarod test; format: functional, organism-based; design: dose 100 mg/kg; how it was run: as §2
Mus musculus [42] = assay: Neurotoxicity in Swiss Albino mouse at 100 mg/kg, ip after 4 hrs by rotarod test; format: functional, organism-based; design: dose 100 mg/kg; how it was run: as §2

O=C(O)CCCNC(=O)N/N=C/c1ccc(Cl)cc1
Activity (Mus musculus [1]): inactive
Activity (Mus musculus [2]): inactive
Activity (Mus musculus [3]): inactive
Activity (Mus musculus [4]): Active
Activity (Mus musculus [5]): Active
Activity (Mus musculus [6]): Active
Activity (Mus musculus [7]): Active
Activity (Mus musculus [8]): inactive
Activity (Mus musculus [9]): inactive
Activity (Mus musculus [10]; route intraperitoneal): 59.3
inhibition in vivo at 100 mg/kg (Mus musculus [11]; route intraperitoneal): 68%
Activity (Rattus norvegicus [12]): 4.5 s
Activity (Rattus norvegicus [13]): 4.2 s
Activity (Rattus norvegicus [14]): 11.3 s
Activity (Rattus norvegicus [15]): 0.8 s
Activity (Rattus norvegicus [16]): 0.35 s
Activity (Rattus norvegicus [17]): 7.9 s
Activity (Rattus norvegicus [18]): 7.8 s
Activity (Rattus norvegicus [19]): 4.4 s
Activity (Rattus norvegicus [20]): 4.2 s
Activity (Rattus norvegicus [21]): 7.2 s
Activity (Rattus norvegicus [22]): 33.1 s
Activity (Rattus norvegicus [23]): 14 s
Activity (Rattus norvegicus [24]): 12.7 s
Activity (Rattus norvegicus [25]): 11.2 s
Activity (Rattus norvegicus [26]): 15.9 s
Activity (Rattus norvegicus [27]): 24.6 s
Activity (Rattus norvegicus [28]): 17.3 s
Activity (Rattus norvegicus [29]): 12.3 s
Activity (Rattus norvegicus [30]): 5.6 s
Activity (Rattus norvegicus [31]): 17.9 s
Activity (Rattus norvegicus [32]): 14.9 s
Activity (Rattus norvegicus [33]): 3.5 s
Activity (Rattus norvegicus [34]): 1.1 s
Activity (Rattus norvegicus [35]): 14.5 s
Activity (Rattus norvegicus [36]): 13 s

O=C1NC(=O)C(c2ccccc2)(c2ccccc2)N1
Activity (Mus musculus [37]): Active
Activity (Mus musculus [38]): Active
Activity (Mus musculus [3]): inactive
Activity (Mus musculus [4]): inactive
Activity (Mus musculus [5]): inactive
Activity (Mus musculus [39]): inactive
Activity (Mus musculus [40]): inactive
Activity (Mus musculus [41]): Active
Activity (Mus musculus [42]): Active
Activity (Mus musculus [10]): inactive
Activity (Mus musculus [11]): inactive
